Key:
[1] = Oral bioavailability in rat at 10 mg/kg; format: ADME, organism-based; details: in vivo
[2] = Clearance in rat at 10 mg/kg; format: ADME, organism-based; design: dose 10 mg/kg; details: in vivo
[3] = tested on: HUVEC; assay: Inhibition of VEGF-induced HUVEC proliferation; format: functional, cell-based; details: Homo sapiens
In short: (§1)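 HUVEC seeded in 5% FBS medium on type 1 collagen, held overnight at 37 °C, 5% CO2. Inhibitor at various concentrations added in serum-free medium. After 30 min, VEGF (10 ng/mL) or bFGF (0.3 ng/mL) added. Cells incubated a further 72 h, with BrdU (10 µM) present for the last 18–24 h. Incorporation read by ELISA; IC50 from fit of y = Vmax(1 − x/(K + x)).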

[4] = biological target: Cytochrome P450 2D6 (Homo sapiens, UniProt P10635); assay: Inhibition of human recombinant CYP2D6; format: ADME
In short: (§2)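 Recombinant human CYP450 microsomal protein (0.1 mg/mL) with substrate in 50 mM potassium phosphate, pH 7.4. Compound (range of concentrations, methanol) preincubated 10 min at 37 °C. Reaction started with an NADPH-generating system. Fluorescent metabolite formation followed over 10 min. Rates converted to percent of mean control; IC50 from the slope of the plot. Miconazole included as positive control.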

[5] = biological target: Cytochrome P450 2C19 (Homo sapiens, UniProt P33261); assay: Inhibition of human recombinant CYP2C19; format: ADME; in short: as §2
[6] = tested on: HUVEC; assay: Inhibition of VEGF-induced HUVEC proliferation by BrdU incorporation method after 72 hrs; format: functional, cell-based; details: Homo sapiens; in short: as §1
[7] = biological target: Cytochrome P450 2C9 (Homo sapiens, UniProt P11712); assay: Inhibition of human recombinant CYP2C9; format: ADME
[8] = biological target: T1, Cytochrome P450 3A4 (Homo sapiens, UniProt P08684); assay: Inhibition of human recombinant CYP3A4 using diethoxyfluorescein substrate; format: ADME
In short: (§3)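 Recombinant human CYP450 microsomal protein (0.1 mg/mL) with substrate and a concentration range of compound (dissolved in methanol), preincubated 10 min at 37 °C in 50 mM potassium phosphate pH 7.4. Reaction started with an NADPH-generating system. Fluorescent metabolite formation followed over 10 min. Rates converted to percent of mean control rate, and IC50 derived from the plot. Miconazole served as positive control.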

[9] = biological target: T1, Cytochrome P450 3A4; assay: Inhibition of human recombinant CYP3A4 using 7-benzyloxyquinoline substrate; format: ADME; in short: as §3
[10] = biological target: T2, Vascular endothelial growth factor receptor 2 (Homo sapiens, UniProt P35968); assay: Inhibition of VEGFR2
[11] = tested on: Mus musculus; assay: Inhibition of angiogenesis in Swiss Nu/Nu mouse assessed as hemoglobin content at 100 mg/kg, po by bFGF/matrigel plug assay; format: functional
[12] = tested on: HT-29; assay: Antitumor activity against human HT29 cells xenografted in mouse assessed as inhibition of tumor growth at 100 mg/kg, po relative to control; format: functional
[13] = Plasma concentration in mouse at 100 mg/kg, po after 12 hrs; format: ADME, organism-based; design: dose 100 mg/kg, route oral
[14] = Oral bioavailability in dog at 1 mg/kg; format: ADME, organism-based, Canis lupus familiaris; details: in vivo
[15] = tested on: HN5; assay: Antitumor activity against human HN5 cells xenografted in mouse assessed as inhibition of tumor growth at 100 mg/kg, po relative to control; format: functional
[16] = AUC (0 to infinity) in mouse at 30 mg/kg, po; format: ADME, organism-based; design: dose 30 mg/kg, route oral, time infinity; details: plasma
[17] = Antitumor activity against human A375P cells xenografted in mouse assessed as inhibition of tumor growth at 10 mg/kg, po relative to control; format: functional
[18] = Clearance in dog at 1 mg/kg; format: ADME, organism-based, Canis lupus familiaris; design: dose 1 mg/kg; details: in vivo
[19] = tested on: HN5; assay: Antitumor activity against human HN5 cells xenografted in mouse assessed as inhibition of tumor growth at 30 mg/kg, po relative to control; format: functional
[20] = AUC (0 to infinity) in mouse at 100 mg/kg, po; format: ADME, organism-based; design: time infinity, dose 100 mg/kg, route oral; details: plasma
[21] = tested on: HN5; assay: Antitumor activity against human HN5 cells xenografted in mouse assessed as inhibition of tumor growth at 10 mg/kg, po relative to control; format: functional
[22] = tested on: Mus musculus; assay: Inhibition of angiogenesis in Swiss Nu/Nu mouse assessed as hemoglobin content at 30 mg/kg, po by bFGF/matrigel plug assay; format: functional
[23] = Plasma concentration in mouse at 10 mg/kg, po after 12 hrs; format: ADME, organism-based; design: dose 10 mg/kg, route oral
[24] = AUC (0 to infinity) in mouse at 10 mg/kg, po; format: ADME, organism-based; design: time infinity, dose 10 mg/kg, route oral; details: plasma
[25] = tested on: HT-29; assay: Antitumor activity against human HT29 cells xenografted in mouse assessed as inhibition of tumor growth at 30 mg/kg, po relative to control; format: functional
[26] = Protein binding in mouse plasma by equilibrium dialysis; format: ADME, cell-free; details: read-out: PPB
[27] = Clearance in monkey at 5 mg/kg; format: ADME, organism-based, Macaca mulatta; design: dose 5 mg/kg; details: rhesus monkey, in vivo
[28] = tested on: Mus musculus; assay: Inhibition of angiogenesis in Swiss Nu/Nu mouse assessed as hemoglobin content at 10 mg/kg, po by bFGF/matrigel plug assay; format: functional
[29] = Oral bioavailability in monkey at 5 mg/kg; format: ADME, organism-based, Macaca mulatta; details: rhesus monkey, in vivo
[30] = Plasma concentration in mouse at 30 mg/kg, po after 12 hrs; format: ADME, organism-based; design: dose 30 mg/kg, route oral
[31] = Antitumor activity against human A375P cells xenografted in mouse assessed as inhibition of tumor growth at 30 mg/kg, po relative to control; format: functional
[32] = Antitumor activity against human A375P cells xenografted in mouse assessed as inhibition of tumor growth at 100 mg/kg, po relative to control; format: functional
[33] = tested on: HT-29; assay: Antitumor activity against human HT29 cells xenografted in mouse assessed as inhibition of tumor growth at 10 mg/kg, po relative to control; format: functional
[34] = biological target: T2, Vascular endothelial growth factor receptor 2; assay: Inhibition of human recombinant VEGFR2
[35] = tested on: HUVEC; assay: Inhibition of basic-fibroblast growth factor-induced HUVEC proliferation; format: functional, cell-based; details: Homo sapiens; in short: as §1

T2 sequence (P35968 whole entry): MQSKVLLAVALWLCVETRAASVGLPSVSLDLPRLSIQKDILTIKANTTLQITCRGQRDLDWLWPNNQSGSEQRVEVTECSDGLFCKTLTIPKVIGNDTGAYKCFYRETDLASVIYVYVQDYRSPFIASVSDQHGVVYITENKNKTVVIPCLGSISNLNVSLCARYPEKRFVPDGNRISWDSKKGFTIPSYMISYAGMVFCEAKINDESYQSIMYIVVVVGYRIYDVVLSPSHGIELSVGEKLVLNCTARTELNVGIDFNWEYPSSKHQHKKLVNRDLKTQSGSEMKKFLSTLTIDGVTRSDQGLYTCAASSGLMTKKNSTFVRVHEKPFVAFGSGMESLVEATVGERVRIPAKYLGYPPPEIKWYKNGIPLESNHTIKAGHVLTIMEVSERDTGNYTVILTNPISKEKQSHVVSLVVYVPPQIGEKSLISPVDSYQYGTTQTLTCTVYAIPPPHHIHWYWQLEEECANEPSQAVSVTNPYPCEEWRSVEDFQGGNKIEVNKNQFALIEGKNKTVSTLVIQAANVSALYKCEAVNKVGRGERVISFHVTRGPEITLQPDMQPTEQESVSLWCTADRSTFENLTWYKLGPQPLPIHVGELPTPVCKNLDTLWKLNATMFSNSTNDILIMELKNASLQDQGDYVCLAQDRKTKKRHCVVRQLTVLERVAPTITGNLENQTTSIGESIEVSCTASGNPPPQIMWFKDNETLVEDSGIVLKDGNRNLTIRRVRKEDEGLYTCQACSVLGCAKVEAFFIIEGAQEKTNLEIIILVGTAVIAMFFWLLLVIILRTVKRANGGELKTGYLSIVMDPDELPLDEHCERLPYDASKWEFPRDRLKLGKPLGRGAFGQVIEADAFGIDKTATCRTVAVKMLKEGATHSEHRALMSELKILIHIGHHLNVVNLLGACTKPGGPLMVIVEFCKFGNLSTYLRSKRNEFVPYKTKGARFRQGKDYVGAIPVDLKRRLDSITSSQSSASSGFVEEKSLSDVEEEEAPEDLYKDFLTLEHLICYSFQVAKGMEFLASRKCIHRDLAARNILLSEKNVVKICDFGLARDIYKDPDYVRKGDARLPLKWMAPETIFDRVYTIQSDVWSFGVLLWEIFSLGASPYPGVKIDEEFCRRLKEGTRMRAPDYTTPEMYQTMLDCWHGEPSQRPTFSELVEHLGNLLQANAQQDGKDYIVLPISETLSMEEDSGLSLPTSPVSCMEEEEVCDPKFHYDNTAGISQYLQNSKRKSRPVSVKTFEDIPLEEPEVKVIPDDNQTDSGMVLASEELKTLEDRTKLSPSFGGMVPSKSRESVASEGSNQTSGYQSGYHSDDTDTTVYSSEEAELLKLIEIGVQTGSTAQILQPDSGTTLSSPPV
Chain of Cytochrome P450 2C9 (P11712 whole entry): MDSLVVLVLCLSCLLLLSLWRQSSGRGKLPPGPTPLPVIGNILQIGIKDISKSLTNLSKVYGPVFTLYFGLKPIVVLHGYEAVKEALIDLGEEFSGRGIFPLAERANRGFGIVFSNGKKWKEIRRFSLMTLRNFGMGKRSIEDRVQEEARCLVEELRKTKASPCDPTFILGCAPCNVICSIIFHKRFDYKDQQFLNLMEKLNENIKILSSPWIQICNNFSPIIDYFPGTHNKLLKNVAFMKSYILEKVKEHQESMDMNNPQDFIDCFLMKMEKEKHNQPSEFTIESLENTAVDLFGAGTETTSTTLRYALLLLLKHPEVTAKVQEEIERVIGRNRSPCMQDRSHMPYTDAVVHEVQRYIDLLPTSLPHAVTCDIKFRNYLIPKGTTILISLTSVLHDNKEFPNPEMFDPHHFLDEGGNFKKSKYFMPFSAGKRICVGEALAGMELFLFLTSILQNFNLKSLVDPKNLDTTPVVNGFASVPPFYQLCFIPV
T1 sequence (P08684 whole entry): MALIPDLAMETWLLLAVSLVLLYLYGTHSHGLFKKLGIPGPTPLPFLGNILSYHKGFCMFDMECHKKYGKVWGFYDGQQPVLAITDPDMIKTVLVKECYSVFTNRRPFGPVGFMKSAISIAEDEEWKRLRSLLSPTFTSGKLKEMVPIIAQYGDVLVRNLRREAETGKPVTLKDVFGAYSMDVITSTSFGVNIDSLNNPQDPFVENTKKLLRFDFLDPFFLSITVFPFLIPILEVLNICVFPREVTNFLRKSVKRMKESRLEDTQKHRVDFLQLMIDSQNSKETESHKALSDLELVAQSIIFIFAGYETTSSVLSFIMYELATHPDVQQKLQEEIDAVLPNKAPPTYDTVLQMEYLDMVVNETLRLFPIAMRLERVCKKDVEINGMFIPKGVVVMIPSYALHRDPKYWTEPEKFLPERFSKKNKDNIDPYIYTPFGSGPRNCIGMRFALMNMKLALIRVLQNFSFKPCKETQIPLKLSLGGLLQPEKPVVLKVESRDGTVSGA
Chain of Cytochrome P450 2C19 (P33261 whole entry): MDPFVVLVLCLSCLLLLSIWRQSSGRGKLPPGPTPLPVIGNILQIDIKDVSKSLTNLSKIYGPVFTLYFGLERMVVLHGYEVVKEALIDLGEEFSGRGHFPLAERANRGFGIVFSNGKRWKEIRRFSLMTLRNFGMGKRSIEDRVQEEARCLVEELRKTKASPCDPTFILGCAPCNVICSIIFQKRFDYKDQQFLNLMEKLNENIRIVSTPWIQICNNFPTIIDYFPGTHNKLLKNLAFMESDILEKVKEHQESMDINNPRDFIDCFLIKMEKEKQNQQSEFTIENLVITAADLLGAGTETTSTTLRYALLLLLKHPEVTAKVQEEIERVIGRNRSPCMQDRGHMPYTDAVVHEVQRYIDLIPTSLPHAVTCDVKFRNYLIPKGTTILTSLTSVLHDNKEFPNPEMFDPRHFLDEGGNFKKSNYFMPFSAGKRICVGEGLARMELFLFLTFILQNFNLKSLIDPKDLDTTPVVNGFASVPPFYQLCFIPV
Chain of Cytochrome P450 2D6 (P10635 whole entry): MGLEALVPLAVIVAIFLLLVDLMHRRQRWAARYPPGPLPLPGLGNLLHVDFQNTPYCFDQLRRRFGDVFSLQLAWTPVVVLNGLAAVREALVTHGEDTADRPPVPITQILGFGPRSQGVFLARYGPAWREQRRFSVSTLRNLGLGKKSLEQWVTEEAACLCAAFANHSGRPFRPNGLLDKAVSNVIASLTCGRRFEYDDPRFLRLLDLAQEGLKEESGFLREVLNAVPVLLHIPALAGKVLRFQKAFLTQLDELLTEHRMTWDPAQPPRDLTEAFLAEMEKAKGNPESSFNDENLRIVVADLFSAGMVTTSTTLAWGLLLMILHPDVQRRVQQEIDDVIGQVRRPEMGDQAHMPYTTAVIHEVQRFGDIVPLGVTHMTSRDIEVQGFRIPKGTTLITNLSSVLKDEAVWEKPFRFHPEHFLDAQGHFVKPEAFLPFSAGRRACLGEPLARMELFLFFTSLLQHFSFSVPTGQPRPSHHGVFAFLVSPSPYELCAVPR

SMILES: COc1cc(Nc2nccc(Nc3ccc4c(C)n[nH]c4c3)n2)cc(OC)c1OC [GW612286X]
- bioavailability [1]: 85%
- clearance [2]: 16 mL/min/kg
- IC50 [3]: 0.18 µM

SMILES: Cc1nc2ccc(N(C)c3ccnc(Nc4cccc(S(N)(=O)=O)c4)n3)cc2n1C
- IC50 [4]: 25 µM
- IC50 [5]: 26 µM
- IC50 [6]: 2.8 µM
- IC50 [7]: 15 µM
- IC50 [8]: 26 µM
- IC50 [9]: 1.7 µM

SMILES: Fc1cnc(Nc2cccc(Br)c2)nc1Nc1cccc(Br)c1
- IC50 [10]: 0.4 µM

SMILES: COc1cc2/c(=N/c3ccc(Br)cc3F)nc[nH]c2cc1OCC1CCN(C)CC1 [VANDETANIB]
- IC50 [3]: 0.4 µM

SMILES: CN(c1ccc2cn(C)nc2c1)c1ccnc(Nc2cccc(S(N)(=O)=O)c2)n1
- IC50 [4]: 18 µM
- IC50 [5]: 9.2 µM
- IC50 [6]: 0.11 µM
- IC50 [7]: 2.9 µM
- IC50 [8]: 4.7 µM
- IC50 [9]: 3.9 µM

SMILES: Cc1ccc(Nc2nccc(N(C)c3ccc4c(C)n(C)nc4c3)n2)cc1S(N)(=O)=O [PAZOPANIB]
- inhibition in vivo at 100 mg/kg [11]: 83%
- inhibition in vivo at 100 mg/kg [12]: 69%
- concentration at 12 h [13]: 38500 ng/mL
- bioavailability [14]: 47%
- inhibition in vivo at 100 mg/kg [15]: 110%
- AUC(0-inf) [16]: 657 µg·h/mL
- inhibition in vivo at 10 mg/kg [17]: 16%
- clearance [18]: 1.4 mL/min/kg
- inhibition in vivo at 30 mg/kg [19]: 102%
- AUC(0-inf) [20]: 1140 µg·h/mL
- bioavailability [1]: 72%
- inhibition in vivo at 10 mg/kg [21]: 99%
- inhibition in vivo at 30 mg/kg [22]: 57%
- concentration at 12 h [23]: 6320 ng/mL
- AUC(0-inf) [24]: 220 µg·h/mL
- clearance [2]: 1.4 mL/min/kg
- inhibition in vivo at 30 mg/kg [25]: 59%
- fraction unbound [26]: < 0.001
- clearance [27]: 1.4 mL/min/kg
- inhibition in vivo at 10 mg/kg [28]: 0%
- bioavailability [29]: 65%
- concentration at 12 h [30]: 24800 ng/mL
- inhibition in vivo at 30 mg/kg [31]: 35%
- inhibition in vivo at 100 mg/kg [32]: 55%
- inhibition in vivo at 10 mg/kg [33]: 32%

SMILES: COc1cc2ncnc(Nc3ccc(C)c(O)c3)c2cc1OC
- IC50 [34]: 0.0006 µM

SMILES: COc1cc2ncnc(Nc3ccc4c(C)n[nH]c4c3)c2cc1OC
- IC50 [10]: 0.0017 µM

SMILES: Cc1c2ccc(N(C)c3ccnc(Nc4cccc(S(N)(=O)=O)c4)n3)cc2nn1C
- IC50 [4]: 16 µM
- IC50 [5]: 20 µM
- IC50 [6]: 0.023 µM
- IC50 [7]: 1.4 µM
- IC50 [8]: 16 µM
- IC50 [9]: 31 µM

SMILES: Cc1c2ccc(N(C)c3ccnc(Nc4cccc(S(N)(=O)=O)c4)n3)cc2nn1Cc1ccccc1
- IC50 [4]: 66 µM
- IC50 [5]: 1.4 µM
- IC50 [6]: 11 µM
- IC50 [7]: 0.5 µM
- IC50 [8]: 74 µM
- IC50 [9]: 79 µM

SMILES: Cc1ccc(Nc2ccnc(Nc3cccc(Br)c3)n2)cc1O
- IC50 [10]: 0.0063 µM
- IC50 [35]: 3.5 µM
- IC50 [3]: 0.54 µM

SMILES: CCS(=O)(=O)c1ccc(OC)c(Nc2nccc(N(C)c3ccc4c(C)n[nH]c4c3)n2)c1
- bioavailability [1]: 65%
- clearance [2]: 10 mL/min/kg

SMILES: Cc1n[nH]c2cc(N(C)c3ccnc(Nc4cccc(S(N)(=O)=O)c4)n3)ccc12
- IC50 [4]: 4.8 µM
- IC50 [5]: 7.2 µM
- IC50 [6]: 0.094 µM
- IC50 [7]: 0.7 µM
- IC50 [8]: 7.6 µM
- IC50 [9]: 16 µM

SMILES: Cc1nn(C)c2cc(N(C)c3ccnc(Nc4cccc(S(N)(=O)=O)c4)n3)ccc12 [GW770220A]
- IC50 [4]: 6.3 µM
- IC50 [5]: 9.3 µM
- IC50 [6]: 1.4 µM
- IC50 [7]: 1 µM
- IC50 [8]: 13 µM
- IC50 [9]: 1.7 µM

SMILES: CCS(=O)(=O)c1ccc(OC)c(Nc2nccc(Nc3ccc4c(C)n[nH]c4c3)n2)c1
- bioavailability [1]: 28%
- IC50 [35]: 13 µM
- clearance [2]: 40 mL/min/kg
- IC50 [3]: 0.13 µM

SMILES: Cc1nc2cc(N(C)c3ccnc(Nc4cccc(S(N)(=O)=O)c4)n3)ccc2n1C
- IC50 [4]: 33 µM
- IC50 [5]: 33 µM
- IC50 [6]: 1.4 µM
- IC50 [7]: 9 µM
- IC50 [8]: 27 µM
- IC50 [9]: 45 µM

From ChEMBL document CHEMBL1155848 (J Med Chem, 2008)
